Data on 17 molecules can be found in ChEMBL document CHEMBL1275584, “Genetically engineered lipopeptide antibiotics related to A54145 and daptomycin with improved properties” (Antimicrob Agents Chemother, 2010).

Common to all, as to type: functional
The subject of assay [1] is Staphylococcus aureus. Put plainly: Ratio of MIC for Staphylococcus aureus 42 in presence of 1% bovine pulmonary surfactant to MIC for Staphylococcus aureus 42 in absence of 1% bovine pulmonary surfactant. In outline: (§1)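 Broth MIC in Mueller-Hinton broth with 50 mg/liter CaCl2, run with or without 1% bovine pulmonary surfactant, following CLSI methods. Colonies came from frozen stocks streaked on sheep-blood tryptic soy agar (37°C, ~24 h). Incubation was at 37°C with rotation at 200 rpm. The ratio is MIC with surfactant divided by MIC without.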

For assay [2], the system named is Staphylococcus aureus. Put plainly: Antibacterial activity against Staphylococcus aureus 42 in absence of 1% bovine pulmonary surfactant by CLSI method. Conditions: Staphylococcus aureus, 42, Pulmonary surfactant. A digest of the protocol:
as §1

The subject of assay [3] is Staphylococcus aureus. Put plainly: Antibacterial activity against Staphylococcus aureus 42 in presence of 1% bovine pulmonary surfactant by CLSI method. Conditions: Staphylococcus aureus, 42, Pulmonary surfactant. A digest of the protocol:
as §1

≈ marks a conversion by molar mass, not a printed value.

Broadly, the MIC is the lowest concentration that inhibits growth of the organism. For `CC(C)CCCCCCCC(=O)N[C@@H](Cc1c[nH]c2ccccc12)C(=O)N[C@H](CC(N)=O)C(=O)N[C@@H](CC(=O)O)C(=O)N[C@@H]1C(=O)NCC(=O)N[C@@H](CCCN)C(=O)N[C@@H](CC(=O)O)C(=O)N[C@H](C)C(=O)N[C@@H](CC(=O)O)C(=O)NCC(=O)N[C@H](C)C(=O)N[C@@H]([C@H](C)CC(=O)O)C(=O)N[C@@H](CC(=O)c2ccccc2N)C(=O)O[C@H]1C`, the Ratio in assay [1] was 16. Moreover, the MIC was 1 µg/mL (≈ 0.618 µM) in assay [2] and 16 µg/mL in assay [3].
Turning to `CC[C@H](C)[C@@H]1NC(=O)[C@H]([C@H](C)CC(=O)O)NC(=O)[C@@H](CO)NC(=O)CNC(=O)[C@H](CC(=O)O)NC(=O)[C@@H](C)NC(=O)[C@H](CC(=O)O)NC(=O)[C@H](CCCN)NC(=O)CNC(=O)[C@@H](NC(=O)[C@H](CC(=O)O)NC(=O)[C@@H](CC(N)=O)NC(=O)[C@H](Cc2c[nH]c3ccccc23)NC(=O)CCCCCCCC(C)C)[C@H](C)OC1=O`, the Ratio in assay [1] is listed as 4. Also, the MIC came to 2 µg/mL (≈ 1.28 µM) in assay [2] and 8 µg/mL in assay [3].
For `CC[C@H](C)[C@@H]1NC(=O)[C@H](CCC(=O)O)NC(=O)[C@@H](CC(N)=O)NC(=O)CNC(=O)[C@H]([C@H](OC)C(=O)O)NC(=O)[C@@H](C)NC(=O)[C@H](CC(=O)O)NC(=O)[C@H](C)NC(=O)CN(C)C(=O)[C@@H](NC(=O)[C@@H](NC(=O)[C@@H](CCC(=O)O)NC(=O)[C@H](Cc2c[nH]c3ccccc23)NC(=O)CCCCCCCC(C)C)[C@H](O)C(N)=O)[C@H](C)OC1=O` the same measures were 2, 4 µg/mL (≈ 2.5 µM) and 8 µg/mL.
The like results for `CC(C)CCCCCCCC(=O)N[C@@H](Cc1c[nH]c2ccccc12)C(=O)N[C@H](CC(N)=O)C(=O)N[C@@H](CC(=O)O)C(=O)N[C@@H]1C(=O)NCC(=O)N[C@@H](CCCN)C(=O)N[C@@H](CC(=O)O)C(=O)N[C@H](CCCCN)C(=O)N[C@@H](CC(=O)O)C(=O)NCC(=O)N[C@H](CC(N)=O)C(=O)N[C@@H]([C@H](C)CC(=O)O)C(=O)N[C@@H](CC(=O)c2ccccc2N)C(=O)O[C@H]1C` were, in that order, 32, 1 µg/mL (≈ 0.582 µM) and 32 µg/mL.
The like results for `CC[C@H](C)[C@@H]1NC(=O)[C@H]([C@H](C)CC(=O)O)NC(=O)[C@@H](CC(N)=O)NC(=O)CNC(=O)[C@H]([C@H](OC)C(=O)O)NC(=O)[C@@H](C)NC(=O)[C@H](CC(=O)O)NC(=O)[C@H](C)NC(=O)CN(C)C(=O)[C@@H](NC(=O)[C@@H](NC(=O)[C@@H](CCC(=O)O)NC(=O)[C@H](Cc2c[nH]c3ccccc23)NC(=O)CCCCCCCC(C)C)[C@H](O)C(N)=O)[C@H](C)OC1=O` were, in that order, 32, 1 µg/mL (≈ 0.619 µM) and 32 µg/mL.
`CC[C@H](C)[C@@H]1NC(=O)[C@H]([C@H](C)CC(=O)O)NC(=O)[C@@H](CC(N)=O)NC(=O)CNC(=O)[C@H]([C@H](OC)C(=O)O)NC(=O)[C@@H](CC(N)=O)NC(=O)[C@H](CC(=O)O)NC(=O)[C@H](C)NC(=O)CN(C)C(=O)[C@@H](NC(=O)[C@@H](NC(=O)[C@@H](CCC(=O)O)NC(=O)[C@H](Cc2c[nH]c3ccccc23)NC(=O)CCCCCCCC(C)C)[C@H](O)C(N)=O)[C@H](C)OC1=O`: in assay [1], the Ratio was found to be 8. Further, the MIC came to 8 µg/mL (≈ 4.82 µM) in assay [2] and 64 µg/mL in assay [3].
For `CC[C@H](C)[C@@H]1NC(=O)[C@H]([C@H](C)CC(=O)O)NC(=O)[C@@H](CC(N)=O)NC(=O)CNC(=O)[C@H]([C@H](OC)C(=O)O)NC(=O)[C@@H](CCCCN)NC(=O)[C@H](CC(=O)O)NC(=O)[C@H](C)NC(=O)CN(C)C(=O)[C@@H](NC(=O)[C@H](CC(N)=O)NC(=O)[C@@H](CCC(=O)O)NC(=O)[C@H](Cc2c[nH]c3ccccc23)NC(=O)CCCCCCCC(C)C)[C@H](C)OC1=O` the same measures were 8, 2 µg/mL (≈ 1.21 µM) and 16 µg/mL.
`CC[C@H](C)[C@@H]1NC(=O)[C@H]([C@H](C)CC(=O)O)NC(=O)[C@@H](CO)NC(=O)CNC(=O)[C@H]([C@H](OC)C(=O)O)NC(=O)[C@@H](CCCCN)NC(=O)[C@H](CC(=O)O)NC(=O)[C@H](C)NC(=O)CN(C)C(=O)[C@@H](NC(=O)[C@@H](NC(=O)[C@@H](CCC(=O)O)NC(=O)[C@H](Cc2c[nH]c3ccccc23)NC(=O)CCCCCCCC(C)C)[C@H](O)C(N)=O)[C@H](C)OC1=O`: the Ratio in assay [1] was determined as 8. The MIC is 2 µg/mL (≈ 1.22 µM) in assay [2] and 16 µg/mL in assay [3].
Regarding `CC(C)CCCCCCCC(=O)N[C@@H](Cc1c[nH]c2ccccc12)C(=O)N[C@H](CC(N)=O)C(=O)N[C@@H](CC(=O)O)C(=O)N[C@@H]1C(=O)NCC(=O)N[C@@H](CCCN)C(=O)N[C@@H](CC(=O)O)C(=O)N[C@H](C)C(=O)N[C@@H](CC(=O)O)C(=O)NCC(=O)N[C@H](CO)C(=O)N[C@@H]([C@H](C)CC(=O)O)C(=O)N[C@@H](C(C)C)C(=O)O[C@H]1C`, the Ratio in assay [1] stood at 2. Also, the MIC in assay [2] was 4 µg/mL (≈ 2.59 µM); in assay [3] it was 8 µg/mL.
For `CC(C)CCCCCCCC(=O)N[C@@H](Cc1c[nH]c2ccccc12)C(=O)N[C@H](CC(N)=O)C(=O)N[C@@H](CC(=O)O)C(=O)N[C@@H]1C(=O)NCC(=O)N[C@@H](CCCN)C(=O)N[C@@H](CC(=O)O)C(=O)N[C@H](C)C(=O)N[C@@H](CC(=O)O)C(=O)NCC(=O)N[C@H](CC(N)=O)C(=O)N[C@@H]([C@H](C)CC(=O)O)C(=O)N[C@@H](CC(=O)c2ccccc2N)C(=O)O[C@H]1C` the same measures were 16, 1 µg/mL (≈ 0.602 µM) and 16 µg/mL.
Consider `CC[C@H](C)[C@@H]1NC(=O)[C@H](CCC(=O)O)NC(=O)[C@@H](CO)NC(=O)CNC(=O)[C@H]([C@H](OC)C(=O)O)NC(=O)[C@@H](CCCCN)NC(=O)[C@H](CC(=O)O)NC(=O)[C@H](C)NC(=O)CN(C)C(=O)[C@@H](NC(=O)[C@@H](NC(=O)[C@@H](CCC(=O)O)NC(=O)[C@H](Cc2c[nH]c3ccccc23)NC(=O)CCCCCCCC(C)C)[C@H](O)C(N)=O)[C@H](C)OC1=O`, for which the Ratio in assay [1] was 2. Also, the MIC turned out to be 64 µg/mL (≈ 39.2 µM) in assay [2] and 128 µg/mL in assay [3].
For `CC(C)CCCCCCCC(=O)N[C@@H](Cc1c[nH]c2ccccc12)C(=O)N[C@H](CC(N)=O)C(=O)N[C@@H](CC(=O)O)C(=O)N[C@@H]1C(=O)NCC(=O)N[C@@H](CCCN)C(=O)N[C@@H](CC(=O)O)C(=O)N[C@H](C)C(=O)N[C@@H](CC(=O)O)C(=O)NCC(=O)N[C@H](CO)C(=O)N[C@@H]([C@H](C)CC(=O)O)C(=O)N[C@@H](CC(=O)c2ccccc2N)C(=O)O[C@H]1C` the same measures were 128, 0.5 µg/mL (≈ 0.306 µM) and 64 µg/mL.
For `CC[C@H](C)[C@@H]1NC(=O)[C@H](CCC(=O)O)NC(=O)[C@@H](CC(N)=O)NC(=O)CNC(=O)[C@H]([C@H](OC)C(=O)O)NC(=O)[C@@H](CC(N)=O)NC(=O)[C@H](CC(=O)O)NC(=O)[C@H](C)NC(=O)CN(C)C(=O)[C@@H](NC(=O)[C@@H](NC(=O)[C@@H](CCC(=O)O)NC(=O)[C@H](Cc2c[nH]c3ccccc23)NC(=O)CCCCCCCC(C)C)[C@H](O)C(N)=O)[C@H](C)OC1=O` the same measures were 1, 16 µg/mL (≈ 9.73 µM) and 16 µg/mL.
The like results for `CC(C)CCCCCCCC(=O)N[C@@H](Cc1c[nH]c2ccccc12)C(=O)N[C@H](CC(N)=O)C(=O)N[C@@H](CC(=O)O)C(=O)N[C@@H]1C(=O)NCC(=O)N[C@@H](CCCN)C(=O)N[C@@H](CC(=O)O)C(=O)N[C@H](C)C(=O)N[C@@H](CC(=O)O)C(=O)NCC(=O)N[C@H](CO)C(=O)N[C@@H](CCC(=O)O)C(=O)N[C@@H](CC(=O)c2ccccc2N)C(=O)O[C@H]1C` were, in that order, 2, 8 µg/mL (≈ 4.94 µM) and 16 µg/mL.
Consider `CC[C@H](C)[C@@H]1NC(=O)[C@H](CCC(=O)O)NC(=O)[C@@H](CC(N)=O)NC(=O)CNC(=O)[C@H]([C@H](OC)C(=O)O)NC(=O)[C@@H](CO)NC(=O)[C@H](CC(=O)O)NC(=O)[C@H](C)NC(=O)CN(C)C(=O)[C@@H](NC(=O)[C@@H](NC(=O)[C@@H](CCC(=O)O)NC(=O)[C@H](Cc2c[nH]c3ccccc23)NC(=O)CCCCCCCC(C)C)[C@H](O)C(N)=O)[C@H](C)OC1=O`, for which the Ratio in assay [1] came out at 1. The MIC was found to be 8 µg/mL (≈ 4.95 µM) in assay [2] and 8 µg/mL in assay [3].
For `CC[C@H](C)[C@@H]1NC(=O)[C@H](CCC(=O)O)NC(=O)[C@@H](C)NC(=O)CNC(=O)[C@H]([C@H](OC)C(=O)O)NC(=O)[C@@H](CCCCN)NC(=O)[C@H](CC(=O)O)NC(=O)[C@H](C)NC(=O)CN(C)C(=O)[C@@H](NC(=O)[C@@H](NC(=O)[C@@H](CCC(=O)O)NC(=O)[C@H](Cc2c[nH]c3ccccc23)NC(=O)CCCCCCCC(C)C)[C@H](O)C(N)=O)[C@H](C)OC1=O`, in assay [1], the Ratio is on record as 2. Besides, the MIC in assay [2] turned out to be 8 µg/mL (≈ 4.95 µM); in assay [3], 16 µg/mL.
For `CC(C)CCCCCCCC(=O)N[C@@H](Cc1c[nH]c2ccccc12)C(=O)N[C@H](CC(N)=O)C(=O)N[C@@H](CC(=O)O)C(=O)N[C@@H]1C(=O)NCC(=O)N[C@@H](CCCN)C(=O)N[C@@H](CC(=O)O)C(=O)N[C@H](C)C(=O)N[C@@H](CC(=O)O)C(=O)NCC(=O)N[C@H](CO)C(=O)N[C@@H]([C@H](C)CC(=O)O)C(=O)N[C@@H](Cc2c[nH]c3ccccc23)C(=O)O[C@H]1C` the same measures were 32, 1 µg/mL (≈ 0.613 µM) and 32 µg/mL.
